Laboratory results reported in ChEMBL document CHEMBL1140992, “High throughput screening of potentially selective MMP-13 exosite inhibitors utilizing a triple-helical FRET substrate” (Bioorg Med Chem, 2009).

How the values were obtained:
[1] = target: T1, Interstitial collagenase (Homo sapiens) (UniProt P03956); experiment: Inhibition recombinant MMP1 at 100 uM; design: scale not given: the % may be the effect or the level left
T1 sequence (whole entry): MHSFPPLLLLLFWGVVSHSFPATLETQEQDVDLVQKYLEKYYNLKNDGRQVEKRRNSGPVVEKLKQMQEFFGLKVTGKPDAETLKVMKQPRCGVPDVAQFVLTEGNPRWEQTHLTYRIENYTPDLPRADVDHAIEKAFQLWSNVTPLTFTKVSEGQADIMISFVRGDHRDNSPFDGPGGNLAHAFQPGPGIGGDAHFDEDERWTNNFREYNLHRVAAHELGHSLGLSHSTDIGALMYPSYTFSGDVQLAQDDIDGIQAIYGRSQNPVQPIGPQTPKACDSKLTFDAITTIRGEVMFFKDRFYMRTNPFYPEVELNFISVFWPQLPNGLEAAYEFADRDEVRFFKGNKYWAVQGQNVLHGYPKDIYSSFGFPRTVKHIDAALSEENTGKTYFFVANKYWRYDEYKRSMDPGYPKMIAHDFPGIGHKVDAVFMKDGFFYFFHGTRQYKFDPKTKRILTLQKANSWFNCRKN
How it was run: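 Enzyme source: proMMP-1 expressed in E. coli and refolded from inclusion bodies. Activated with 1 mM APMA plus 0.1 equiv MMP-3(Δ248-460) for 6 h at 37 °C. The MMP-3 fragment was then removed by size-exclusion chromatography. Active enzyme was quantified by titration with recombinant N-TIMP-1, using Knight fSSP or NFF-3 as substrate.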

[2] = target: 72 kDa type IV collagenase (Homo sapiens) (UniProt P08253); experiment: Inhibition recombinant MMP2 at 100 uM; design: scale not given: the % may be the effect or the level left
Chain of 72 kDa type IV collagenase (Homo sapiens) (P08253 110-660 limits assumed): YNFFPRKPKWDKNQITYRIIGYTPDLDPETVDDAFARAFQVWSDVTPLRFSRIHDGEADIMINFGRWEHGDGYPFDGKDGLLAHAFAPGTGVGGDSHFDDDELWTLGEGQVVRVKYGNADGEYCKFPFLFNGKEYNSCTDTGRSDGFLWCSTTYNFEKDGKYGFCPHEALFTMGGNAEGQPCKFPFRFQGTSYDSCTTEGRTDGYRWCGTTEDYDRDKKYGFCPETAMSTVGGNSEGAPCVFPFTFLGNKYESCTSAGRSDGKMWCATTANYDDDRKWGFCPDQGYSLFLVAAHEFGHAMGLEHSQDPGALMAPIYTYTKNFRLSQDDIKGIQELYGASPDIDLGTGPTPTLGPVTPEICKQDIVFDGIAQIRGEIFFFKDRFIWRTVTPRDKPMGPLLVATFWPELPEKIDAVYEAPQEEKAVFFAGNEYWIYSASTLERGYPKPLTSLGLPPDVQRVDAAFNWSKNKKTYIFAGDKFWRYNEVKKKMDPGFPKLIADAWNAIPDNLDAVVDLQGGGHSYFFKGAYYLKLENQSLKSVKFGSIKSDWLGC

[3] = target: Matrix metalloproteinase-9 (Homo sapiens) (UniProt P14780); experiment: Inhibition recombinant MMP9 at 100 uM; design: scale not given: the % may be the effect or the level left
Chain of Matrix metalloproteinase-9 (Homo sapiens) (P14780 whole entry): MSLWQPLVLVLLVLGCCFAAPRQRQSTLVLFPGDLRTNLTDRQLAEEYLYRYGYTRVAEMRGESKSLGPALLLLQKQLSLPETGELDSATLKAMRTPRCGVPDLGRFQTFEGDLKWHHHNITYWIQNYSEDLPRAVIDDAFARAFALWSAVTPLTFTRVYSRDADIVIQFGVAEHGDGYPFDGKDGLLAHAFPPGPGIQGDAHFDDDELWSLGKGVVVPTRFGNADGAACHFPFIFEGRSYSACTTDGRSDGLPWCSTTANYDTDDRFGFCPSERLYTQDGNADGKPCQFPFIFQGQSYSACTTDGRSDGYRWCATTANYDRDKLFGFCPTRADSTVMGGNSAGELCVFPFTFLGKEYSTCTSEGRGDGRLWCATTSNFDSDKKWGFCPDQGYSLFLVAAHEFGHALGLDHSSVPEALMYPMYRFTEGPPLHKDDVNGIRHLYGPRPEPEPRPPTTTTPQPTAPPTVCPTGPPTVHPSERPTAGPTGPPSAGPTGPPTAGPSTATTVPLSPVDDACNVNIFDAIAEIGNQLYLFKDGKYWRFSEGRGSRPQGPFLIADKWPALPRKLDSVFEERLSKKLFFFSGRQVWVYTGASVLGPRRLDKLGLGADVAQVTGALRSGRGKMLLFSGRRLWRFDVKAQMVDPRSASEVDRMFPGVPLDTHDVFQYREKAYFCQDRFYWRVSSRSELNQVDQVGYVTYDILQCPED
How it was run: (§1)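 Pro-enzyme (MMP-8 expressed in CHO-K1 cells; MMP-9 recombinant) was activated with 1 mM APMA for 1 h at 37 °C. Active enzyme concentration was determined by titration with recombinant N-TIMP-1, using Knight fSSP or NFF-3 substrate.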

[4] = target: Neutrophil collagenase (Homo sapiens) (UniProt P22894); experiment: Inhibition recombinant MMP8 expressed in CHO-K1 cells at 100 uM; assay type: cell-based; design: scale not given: the % may be the effect or the level left; how it was run: as §1
Chain of Neutrophil collagenase (Homo sapiens) (P22894 101-467 limits assumed): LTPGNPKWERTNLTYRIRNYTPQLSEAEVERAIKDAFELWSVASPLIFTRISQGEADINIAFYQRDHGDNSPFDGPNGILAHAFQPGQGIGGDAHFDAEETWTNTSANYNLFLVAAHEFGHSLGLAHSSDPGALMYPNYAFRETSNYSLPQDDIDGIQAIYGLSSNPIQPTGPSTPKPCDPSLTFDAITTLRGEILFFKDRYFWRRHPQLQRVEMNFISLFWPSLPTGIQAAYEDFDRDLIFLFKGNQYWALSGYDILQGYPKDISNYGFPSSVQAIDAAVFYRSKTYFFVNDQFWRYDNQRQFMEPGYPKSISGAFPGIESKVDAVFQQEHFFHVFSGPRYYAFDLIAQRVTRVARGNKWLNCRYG

[5] = target: T2, Collagenase 3 (Homo sapiens, UniProt P45452); experiment: Inhibition of human recombinant MMP13 expressed in Escherichia coli
[6] = target: Macrophage metalloelastase (Homo sapiens) (UniProt P39900); experiment: Inhibition recombinant MMP12 at 100 uM; design: scale not given: the % may be the effect or the level left
Chain of Macrophage metalloelastase (Homo sapiens) (P39900 106-470 limits assumed): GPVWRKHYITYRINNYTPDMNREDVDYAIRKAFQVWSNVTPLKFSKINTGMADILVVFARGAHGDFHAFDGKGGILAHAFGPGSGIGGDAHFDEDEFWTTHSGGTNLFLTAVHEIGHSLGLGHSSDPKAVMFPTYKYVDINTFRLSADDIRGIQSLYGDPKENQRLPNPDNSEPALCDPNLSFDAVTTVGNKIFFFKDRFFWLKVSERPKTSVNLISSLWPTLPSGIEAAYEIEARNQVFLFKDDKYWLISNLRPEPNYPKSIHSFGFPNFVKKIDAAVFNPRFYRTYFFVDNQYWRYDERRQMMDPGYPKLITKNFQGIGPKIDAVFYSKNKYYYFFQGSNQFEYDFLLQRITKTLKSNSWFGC
How it was run: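 Recombinant MMP-12 was expressed directly in active form, with no zymogen activation step. Active concentration was determined by recombinant N-TIMP-1 titration, with Knight fSSP or NFF-3 as substrate.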

[7] = target: Stromelysin-1 (Homo sapiens) (UniProt P08254); experiment: Inhibition recombinant MMP3 at 100 uM; design: scale not given: the % may be the effect or the level left
Chain of Stromelysin-1 (Homo sapiens) (P08254 100-477 limits assumed): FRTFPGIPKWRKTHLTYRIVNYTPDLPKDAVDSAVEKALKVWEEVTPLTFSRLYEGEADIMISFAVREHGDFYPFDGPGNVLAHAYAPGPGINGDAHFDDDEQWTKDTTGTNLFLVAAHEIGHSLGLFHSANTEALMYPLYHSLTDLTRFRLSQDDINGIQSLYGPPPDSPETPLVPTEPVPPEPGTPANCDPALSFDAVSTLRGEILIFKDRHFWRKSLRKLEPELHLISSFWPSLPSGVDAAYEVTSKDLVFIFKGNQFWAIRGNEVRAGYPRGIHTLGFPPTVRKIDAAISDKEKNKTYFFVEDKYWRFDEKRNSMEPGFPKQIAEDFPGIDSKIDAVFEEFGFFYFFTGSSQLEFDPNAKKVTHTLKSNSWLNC
How it was run: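 ProMMP-3 was expressed in E. coli and folded from inclusion bodies. It was activated with 5 μg/mL chymotrypsin at 37 °C for 2 h, and chymotrypsin was then inactivated with 2 mM diisopropylfluorophosphate. Active concentration was set by N-TIMP-1 titration, with Knight fSSP or NFF-3 as substrate.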

[8] = target: T2, Collagenase 3; experiment: Activity of human recombinant MMP13; design: concentration or dose not given beside the values
How it was run: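 Recombinant full-length human proMMP-13, activated with 1 mM APMA for 2 h at 37 °C and active-site titrated with N-TIMP-1. Run in 1536-well format in Tris·HCl pH 7.5, 100 mM NaCl, 10 mM CaCl2, 0.05% Brij-35, 0.3% DMSO. Triple-helical FRET substrate fTHP-15 (Mca/Dnp). Stopped with EDTA after 4 h at 25 °C; fluorescence read at ex 325/em 450 nm. Dose-response in triplicate, 10-point 1:3 dilutions from 40 μM; IC50 from four-parameter sigmoidal fit.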

Row | SMILES | Activity [1] | Activity [2] | Activity [3] | Activity [4] | IC50 [5] | Activity [6] | Activity [7] | Activity [8]
1 | O=C(O)CCC(NS(=O)(=O)c1ccc(-c2ccccc2)cc1)C(=O)O (stereo unspecified) | 25% | 7% | 14% | 2% | 2.1 µM | 2% | 63% | 4%
2 | Cc1nn(-c2ccccc2)c2sc(-c3nnc(S)o3)cc12 | 68% | 100% | 100% | 32% | 0.9 µM | 75% | 75% | 45%
3 | CCCCCCOc1ccc(C(CC(=O)O)C(N)=O)cc1 (stereo unspecified) | 91% | 0% | 0% | 10% | – | 0% | 43% | 15%
4 | COc1cc(-n2nc(C)c3c2OC(N)=C(C#N)C3c2ccccc2)c(Cl)c(Br)c1O (stereo unspecified) | – | – | – | – | > 40 µM | – | – | –
5 | COc1cc(OC)cc(-c2nnc(Nc3nc4c(F)cccc4s3)o2)c1 | 96% | 73% | 75% | 36% | – | 64% | 95% | 35%
6 | CCOC(=O)/C(C#N)=C1/C=Nc2ccccc2N1 | 94% | 100% | 99% | 80% | 3.4 µM | 100% | 96% | 62%
7 | Oc1nc(SCc2ccc(Cl)cc2)nc2c1CCC2 | – | – | – | – | 10.3 µM | – | – | –
8 | C=CCN1C(=O)/C(=C2/Sc3ccccc3N2CCCS(=O)(=O)O)SC1=S | 96% | 100% | 100% | 100% | – | 100% | 100% | 36%
9 | CCOC(=O)C1CCCN(c2nc3ccccc3nc2C(C#N)C(=O)OCC)C1 (stereo unspecified) | – | – | – | – | 13.3 µM | – | – | –
10 | COC(=O)c1ccc(CSc2nc(O)c3c(-c4cccs4)csc3n2)o1 | 93% | 100% | 100% | 94% | – | 92% | 92% | 42%
11 | O=C1NC(=O)C(CCc2ccncc2)(c2ccccc2)C(=O)N1 | 27% | 17% | 3% | 8% | – | 1% | 87% | 14%
12 | CCN1C(=O)/C(=C2/Sc3ccccc3N2CCCS(=O)(=O)O)SC1=S | 88% | 80% | 14% | 100% | – | 94% | 90% | 4%
13 | O=C(CSCc1nc(O)n[nH]1)NCCOc1cccc(Oc2ccccc2)c1 | 85% | 19% | 27% | 34% | – | 33% | 96% | 35%
14 | COc1ccc(C2C(C(C)=O)=C(C)N=c3s/c(=C\c4cc(C)n(C)c4C)c(=O)n32)c(OC)c1 (stereo unspecified) | – | – | – | – | > 40 µM | – | – | –
15 | O=C1NC(=O)C(CCc2ccncc2)(C2CCCCC2)C(=O)N1 | 47% | 49% | 27% | 50% | – | 21% | 96% | 35%
16 | COc1ccc(CSc2nc(C)cc(O)n2)cc1 | 98% | 47% | 66% | 80% | – | 72% | 97% | 25%
